Active and inactive are the calls of the source. The rule behind the calls is not given here.
Key:
OVCAR-5 = test: Growth inhibition of human OVCAR5 cells at 10 uM by sulforhodamine B assay; format: functional; details: read-out: GI
Procedure, shortened: (§1)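 Single-dose 10 µM screen by sulforhodamine B assay, reported as percent inhibition of cell proliferation. Cells grown in medium with 10% heat-inactivated FBS at 37 °C, 5% CO2, and treated at about 70% confluence or in log phase. Compounds dissolved in DMSO; controls received vehicle (<0.5% v/v).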

HL-60 [1] = test: Induction of apoptosis in human HL60 cells assessed as increase of reactive oxygen species level at 1 uM after 24 hrs using DCFH-DA fluorescent dye based flow cytometric analysis relative to control; format: functional
Procedure, shortened: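 HL-60 cells (1 x 10^5 per 1.5 mL) treated 24 h, then loaded with 10 µM H2DCFDA for 30 min at 37 °C. Washed twice in PBS and read in FL-1 (530 nm). Percentage of DCF-positive cells determined; mean ± SD of three experiments.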

HL-60 [2] = test: Induction of apoptosis in human HL60 cells assessed as decrease in size at 1 uM after 12 hrs by scanning electron microscopy; format: functional, cell-based
Procedure, shortened: (§2)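 HL-60 cells at 2 x 10^5/ml in 10% FCS medium exposed to 0.5 or 1 µM for 6–48 h; DMSO vehicle controls. Cells fixed in 2.5% glutaraldehyde in 0.1 M phosphate (pH 7.2) at 4 °C for 1 h, post-fixed in 1% OsO4 and ethanol-dehydrated. Critical-point dried, gold-coated, and imaged by SEM at 40 kV.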

HL-60 [3] = test: Induction of apoptosis in human HL60 cells assessed as PARP cleavage at 1 uM after 24 hrs by Western blotting; format: functional, cell-based
Procedure, shortened: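 HL-60 cells treated 24 h and lysed in RIPA buffer on ice; protein measured by Bradford against a BSA standard. 50 µg resolved by SDS-PAGE and transferred to PVDF, blocked in 5% milk/TBST, then primary antibodies 1:1000 for 2 h and HRP secondary 1:1000 for 1 h. ECL detection with β-actin as loading control; bands quantified by densitometry.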

HL-60 [4] = test: Cell cycle arrest in human HL60 cells assessed as accumulation at S phase at 1 uM after 24 hrs using propidium iodide staining by flow cytometry; format: functional, cell-based
Procedure, shortened: (§3)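 HL-60 cells (1 x 10^5 per 1.5 mL) treated 24 h, then fixed in 70% cold ethanol at −20 °C overnight. RNase digestion (400 µg/ml) at 37 °C for 45 min, then propidium iodide (10 µg/ml) for 30 min. Flow cytometry on 10,000 events, FL2-A vs FL2-W, with doublet discrimination. Sub-G0 (hypodiploid) peak taken as apoptotic cells. Mean ± SD of three independent experiments.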

HL-60 [5] = test: Induction of apoptosis in human HL60 cells assessed as formation of apoptotic bodies at 1 uM after 24 hrs by scanning electron microscopy; format: functional, cell-based; procedure, shortened: as §2
HL-60 [6] = test: Induction of apoptosis in human HL60 cells at 0.5 uM after 48 hrs by scanning electron microscopy; format: functional, cell-based; procedure, shortened: as §2
[7] = Growth inhibition of human 502713 cells at 10 uM by sulforhodamine B assay; format: functional; details: read-out: GI; procedure, shortened: as §1
HL-60 [8] = test: Induction of apoptosis in human HL60 cells assessed as caspase8 activation using IETD-AFC as substrate at 1 uM after 24 hrs by fluorimetry relative to control; format: functional
Procedure, shortened: (§4)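 HL-60 cells (2 x 10^6) treated 24 h, washed and lysed. Caspase-3, -8 and -9 activities in lysates measured fluorometrically with a commercial caspase fluorescent assay kit. Two independent experiments, each in duplicate.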

HL-60 [9] = test: Induction of apoptosis in human HL60 cells assessed as caspase3 activation using DEVD-AFC as substrate at 1 uM after 24 hrs by fluorimetry relative to control; format: functional; procedure, shortened: as §4
SK-N-SH = test: Growth inhibition of human SK-N-SH cells at 10 uM by sulforhodamine B assay; format: functional; details: read-out: GI; procedure, shortened: as §1
HL-60 [10] = test: Induction of apoptosis in human HL60 cells assessed as smoothening of surface at 1 uM after 12 hrs by scanning electron microscopy; format: functional, cell-based; procedure, shortened: as §2
HL-60 [11] = test: Induction of apoptosis in human HL60 cells assessed as caspase9 activation using LEHD-AMC as substrate at 1 uM after 24 hrs by fluorimetry relative to control; format: functional; procedure, shortened: as §4
HL-60 [12] = test: Cell cycle arrest in human HL60 cells assessed as accumulation at G1 phase at 1 uM after 24 hrs using propidium iodide staining by flow cytometry; format: functional, cell-based; procedure, shortened: as §3

O=C(Nc1nc2ccc([N+](=O)[O-])cc2s1)c1cccnc1Nc1cc(F)c(F)c(F)c1
inhibition of growth at 10 µM (OVCAR-5): 52%
Activity (HL-60 [1]): inactive
Activity (HL-60 [2]): Active
Activity (HL-60 [3]): Active
Activity (HL-60 [4]): inactive
Activity (HL-60 [5]): Active
Activity (HL-60 [6]): inactive
inhibition of growth at 10 µM [7]: 80%
fold change (FC) (HL-60 [8]): 2
fold change (FC) (HL-60 [9]): 2
inhibition of growth at 10 µM (SK-N-SH): 49%
Activity (HL-60 [10]): Active
fold change (FC) (HL-60 [11]): 2
Activity (HL-60 [12]): inactive

From ChEMBL document CHEMBL1926589, “2-Anilinonicotinyl linked 2-aminobenzothiazoles and [1,2,4]triazolo[1,5-b] [1,2,4]benzothiadiazine conjugates as potential mitochondrial apoptotic inducers” (Bioorg Med Chem, 2011)
